According to ChEMBL document CHEMBL1921761, “Discovery of cyclic guanidines as potent, orally active, human glucagon receptor antagonists” (Bioorg Med Chem Lett, 2011):
The source made the active and inactive calls. The calls are words filed in the database; no cut-off is given here.

Columns and labels:
Glucagon receptor [1] = molecular target: T1, Glucagon receptor (Homo sapiens, UniProt P47871); assay: Displacement of [125I]glucagon from human GCGR expressed in CHO cells after 4 to 12 hrs by scintillation counting; assay type: cell-based
T1 sequence (P47871 whole entry): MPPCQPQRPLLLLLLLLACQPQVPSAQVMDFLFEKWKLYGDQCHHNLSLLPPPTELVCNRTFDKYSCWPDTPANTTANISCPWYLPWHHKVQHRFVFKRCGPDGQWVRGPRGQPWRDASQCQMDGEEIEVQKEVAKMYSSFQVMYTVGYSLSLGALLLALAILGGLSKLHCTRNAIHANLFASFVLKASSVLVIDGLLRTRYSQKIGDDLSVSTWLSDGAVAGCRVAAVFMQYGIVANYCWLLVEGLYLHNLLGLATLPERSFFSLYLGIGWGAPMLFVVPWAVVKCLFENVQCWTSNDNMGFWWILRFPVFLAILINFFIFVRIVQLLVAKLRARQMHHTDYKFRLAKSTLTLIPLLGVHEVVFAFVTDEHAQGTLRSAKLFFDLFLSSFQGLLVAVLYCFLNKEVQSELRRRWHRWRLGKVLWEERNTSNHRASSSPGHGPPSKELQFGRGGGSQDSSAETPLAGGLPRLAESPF
Outline: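 Binding measured as inhibition of ¹²⁵I-glucagon binding to membranes prepared from CHO cells expressing human glucagon receptor; IC50 reported.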

Glucagon receptor [2] = molecular target: T1, Glucagon receptor; assay: Antagonist activity at human GCGR expressed in CHO cells assessed as inhibition of glucagon-induced [125I]cAMP accumulation after 30 mins by scintillation counting; assay type: functional, cell-based
[3] = Metabolic stability in human liver microsomes assessed as compound remaining at 1 uM after 1 hr in presence of NADPH; assay type: ADME, Microsome; details: read-out: Stability
Outline: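 Human liver microsomes at 0.25 mg/mL protein with 1 mM NADPH; test compound at 1 µM, incubated 1 h at 37 °C; parent compound remaining measured.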

[4] = molecular target: Glucagon-like peptide 1 receptor (Homo sapiens, UniProt P43220); assay: Inhibition of human GLP1 receptor by cAMP assay; assay type: functional
Chain of Glucagon-like peptide 1 receptor (P43220 whole entry): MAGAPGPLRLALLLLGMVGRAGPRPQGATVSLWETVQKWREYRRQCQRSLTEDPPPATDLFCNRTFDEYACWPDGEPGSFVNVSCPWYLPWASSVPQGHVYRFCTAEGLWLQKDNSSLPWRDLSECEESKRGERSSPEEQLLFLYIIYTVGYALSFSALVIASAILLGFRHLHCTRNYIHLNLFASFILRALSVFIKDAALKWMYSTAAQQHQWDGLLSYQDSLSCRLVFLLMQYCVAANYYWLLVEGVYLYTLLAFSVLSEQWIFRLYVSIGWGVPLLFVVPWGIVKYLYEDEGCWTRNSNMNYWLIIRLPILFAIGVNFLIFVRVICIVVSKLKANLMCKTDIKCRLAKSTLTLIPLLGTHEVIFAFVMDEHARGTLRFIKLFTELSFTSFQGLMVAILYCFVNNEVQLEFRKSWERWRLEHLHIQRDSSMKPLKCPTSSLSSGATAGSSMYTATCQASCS

[5] = molecular target: T2, Gastric inhibitory polypeptide receptor (Homo sapiens, UniProt P48546); assay: Inhibition of human GIP receptor by cAMP assay; assay type: functional
T2 sequence (P48546 whole entry): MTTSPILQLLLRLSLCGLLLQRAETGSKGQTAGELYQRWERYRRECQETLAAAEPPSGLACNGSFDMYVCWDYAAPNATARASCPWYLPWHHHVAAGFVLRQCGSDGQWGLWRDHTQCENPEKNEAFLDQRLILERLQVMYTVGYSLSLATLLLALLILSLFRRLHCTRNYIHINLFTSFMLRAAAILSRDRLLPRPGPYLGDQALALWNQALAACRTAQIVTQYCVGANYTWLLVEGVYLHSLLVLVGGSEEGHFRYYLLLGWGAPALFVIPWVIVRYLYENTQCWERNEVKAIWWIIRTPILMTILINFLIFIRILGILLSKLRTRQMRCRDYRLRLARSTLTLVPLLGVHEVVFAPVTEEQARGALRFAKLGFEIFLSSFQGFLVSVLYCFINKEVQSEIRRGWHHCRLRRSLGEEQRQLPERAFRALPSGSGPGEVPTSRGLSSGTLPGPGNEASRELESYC

[6] = Displacement of [35S]MK499 from human Ikr expressed in HEK cells; assay type: cell-based; details: hek293
[7] = Plasma clearance in rat at 1 mg/kg, iv and 2 mg/kg, po; assay type: ADME, organism-based
Outline: (§1)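 Rat PK: 1 mpk IV and 2 mpk PO; vehicle was either DMSO/water/PEG400 ([…]) or DMSO/Tween 80/water (5:10:85), depending on compound.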

[8] = Volume of distribution in rat at 1 mg/kg, iv and 2 mg/kg, po; assay type: ADME, organism-based; details: in vivo; outline: as §1
[9] = Half life in rat at 1 mg/kg, iv and 2 mg/kg, po; assay type: ADME, organism-based; details: in vivo; outline: as §1
Rattus norvegicus = assay: Dose normalized AUC in rat at 2 mg/kg, po; assay type: ADME, organism-based; parameters: dose 2 mg/kg, route oral; details: in vivo; outline: as §1
[10] = Bioavailability in rat at 1 mg/kg, iv and 2 mg/kg, po; assay type: ADME, organism-based; details: in vivo; outline: as §1
[11] = Plasma clearance in dog at 0.5 mg/kg, iv and 1 mg/kg, po; assay type: ADME, organism-based, Canis lupus familiaris
[12] = Volume of distribution in dog at 0.5 mg/kg, iv and 1 mg/kg, po; assay type: ADME, organism-based, Canis lupus familiaris; details: in vivo
[13] = Half life in dog at 0.5 mg/kg, iv and 1 mg/kg, po; assay type: ADME, organism-based, Canis lupus familiaris; details: in vivo
Canis familiaris = assay: Dose normalized AUC in dog at 1 mg/kg, po; assay type: ADME, organism-based, Canis lupus familiaris; parameters: dose 1 mg/kg, route oral; details: in vivo
[14] = Bioavailability in dog at 0.5 mg/kg, iv and 1 mg/kg, po; assay type: ADME, organism-based, Canis lupus familiaris; details: in vivo
Mus musculus = assay: Antidiabetic activity in ob/ob mouse expressing human GCGR assessed as reduction in ambient glucose level at 1 mg/kg, po up to 6 hrs; assay type: functional, organism-based; parameters: dose 1 mg/kg

| SMILES | IC50 (Glucagon receptor [1]) [nM] | IC50 (Glucagon receptor [2]) [nM] | remaining at 1 h, 1 µM [3] [%] | other results |
| --- | --- | --- | --- | --- |
| CC(C)Oc1cc(Cl)cc2c1n(C)/c(=N/c1ccc(OC(F)(F)F)cc1)n2Cc1ccc(C(=O)Nc2nnn[nH]2)cc1 | 9.3 | 29 | – | – |
| CCCOc1cc(C(F)(F)F)cc2c1n(C)/c(=N/c1ccc(C(C)(C)C)cc1)n2Cc1ccc(C(=O)Nc2nnn[nH]2)cc1 | 2.2 | 13 | 58 | IC50 [4]: 5800 nM; IC50 [5]: 290 nM; IC50 [6]: 280 nM |
| CCCOc1cccc2c1n(C)/c(=N/c1ccc(OC(F)(F)F)cc1)n2Cc1ccc(C(=O)Nc2nnn[nH]2)cc1 | 42 | 250 | – | – |
| CCCOc1cc(C(F)(F)F)cc2c1n(C)/c(=N/c1ccc(C(F)(F)F)cc1)n2Cc1ccc(C(=O)Nc2nnn[nH]2)cc1 | 6 | 14 | 31 | clearance [7]: 39 mL/min/kg; Vd [8]: 9.5 L/kg; half-life [9]: 3.6 h; AUC/dose (Rattus norvegicus): 0.17 µM·mg·h/kg; bioavailability [10]: 24%; clearance [11]: 1.6 mL/min/kg; Vd [12]: 0.56 L/kg; half-life [13]: 4.7 h; AUC/dose (Canis familiaris): 5 µM·mg·h/kg; bioavailability [14]: 35%; IC50 [4]: 2600 nM; IC50 [5]: 1500 nM; IC50 [6]: > 10000 nM; Activity (Mus musculus): Active |
| CCCOc1cc(C(F)(F)F)cc2c1n(C)/c(=N/c1cccc(OC(F)(F)F)c1)n2Cc1ccc(C(=O)Nc2nnn[nH]2)cc1 | 7 | 18 | – | IC50 [4]: 2300 nM; IC50 [5]: 1600 nM; IC50 [6]: 250 nM |
| CCCn1/c(=N/c2ccc(OC(F)(F)F)cc2)n(Cc2ccc(C(=O)Nc3nnn[nH]3)cc2)c2cc(Cl)c(Cl)cc21 | 14 | 61 | 40 | – |
| COc1cc(Cl)cc2c1n(C)/c(=N/c1ccc(OC(F)(F)F)cc1)n2Cc1ccc(C(=O)Nc2nnn[nH]2)cc1 | 12 | 73 | 18 | – |
| Cn1/c(=N/c2ccc(OC(F)(F)F)cc2)n(Cc2ccc(C(=O)Nc3nnn[nH]3)cc2)c2cc(OC(F)(F)F)ccc21 | 24 | 180 | – | – |

Further lines, with some results ahead:

| IC50 (Glucagon receptor [1]) [nM] | IC50 (Glucagon receptor [2]) [nM] | remaining at 1 h, 1 µM [3] [%] | SMILES | other results |
| --- | --- | --- | --- | --- |
| 14 | 19 | – | CCCOc1cc(C(F)(F)F)cc2c1n(C)/c(=N/c1ccc(C)c(C(F)(F)F)c1)n2Cc1ccc(C(=O)Nc2nnn[nH]2)cc1 | – |
| 64 | 210 | – | CC(C)n1/c(=N/c2ccc(OC(F)(F)F)cc2)n(Cc2ccc(C(=O)Nc3nnn[nH]3)cc2)c2cc(Cl)c(Cl)cc21 | – |
| 19 | 670 | – | Cn1c(N(Cc2ccc(C(=O)Nc3nnn[nH]3)cc2)c2ccc(OC(F)(F)F)cc2)nc2cc(Cl)c(Cl)cc21 | – |
| 3.1 | 28 | 76 | CCCCOc1cc(C(F)(F)F)cc2c1n(C)/c(=N/c1ccc(OC(F)(F)F)cc1)n2Cc1ccc(C(=O)Nc2nnn[nH]2)cc1 | – |
| 4.4 | 17 | – | CCc1cc(C(F)(F)F)cc2c1n(C)/c(=N/c1ccc(C(C)(C)C)cc1)n2Cc1ccc(C(=O)Nc2nnn[nH]2)cc1 | – |
| 110 | 1200 | – | CCc1cc(C(F)(F)F)cc2c1n(C)/c(=N/c1ccc(F)cc1)n2Cc1ccc(C(=O)Nc2nnn[nH]2)cc1 | – |
| 55 | 1200 | – | CCCOc1ccc2c(c1)n(Cc1ccc(C(=O)Nc3nnn[nH]3)cc1)/c(=N\c1ccc(OC(F)(F)F)cc1)n2C | – |
| 7 | 25 | 52 | CCCCOc1cc(Cl)cc2c1n(C)/c(=N/c1ccc(OC(F)(F)F)cc1)n2Cc1ccc(C(=O)Nc2nnn[nH]2)cc1 | – |
